Assay results from publication PMC9553801 (Clinical Pharmacokinetics, 2022).
“And” between values parts separate entries of the source, which are not always exact repeats. Equal values may be shown once. Read-outs that look alike come from different tables or passages of the source. Each block holds one compound with its values, some of them ahead of it.

Columns and labels:
[1] = patients with severe renal impairment (CrCL of 15 mL/min) compared with healthy participants; cited from earlier work
[2] = format: in vivo, human; conditions: for AUC / AUC(0-t) / AUC(0-inf) / Cmax / Tmax / half-life: human, plasma, po, 60 mg; for AUC: AUC96, single oral 60 mg; for AUC / AUC(0-t) / AUC(0-inf) / Cmax / %Urt (percentage dose recovered in urine) / CLT/F (apparent total body clearance): adjusted geometric mean (%CV); for AUC(0-t): AUCt; for AUC(0-t) / AUC(0-inf) / Cmax / Tmax / half-life / %Urt (percentage dose recovered in urine) / CLT/F (apparent total body clearance): single oral 60 mg; for Cmax: n = 8; for Tmax: median (minimum–maximum); for half-life: T½ (terminal plasma half-life), mean (SD)
Summary of the method: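 There were three eGFR-defined groups (MDRD; n = 8 each, matched by age, weight and sex). Each participant received one oral 60 mg dose after a standard meal, with serial plasma and urine collection. Plasma concentrations were measured by validated LC-MS/MS. Urine recovery was the sum of concentration × urine volume per collection interval, expressed as % of dose. CLT/F came from plasma concentration-time data. Values are adjusted geometric mean (%CV).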

[3] = Milvexian plasma protein binding by LC-MS/MS; format: in vitro ADME, human; conditions: adjusted geometric mean (%CV); for fraction unbound: human, plasma, %fu (fraction of unbound drug)
Summary of the method: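 The severe group had eGFR < 30 mL/min/1.73 m2 (MDRD) and no dialysis, and received a single oral 60 mg dose after a standard meal. A designated protein-binding blood sample was analysed for […] test compound by validated LC-MS/MS. Results were reported as adjusted geometric mean (%CV).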

Safety and tolerability = format: in vivo, human; conditions: for Any AE / Headache / Somnolence: single oral 60 mg
aPTT = experiment: Activated partial thromboplastin time; format: in vivo, human; conditions: for aPTT percentage change from baseline at mean peak: single oral 60 mg
Summary of the method: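 Participants (n = 8 per group) were grouped by eGFR (MDRD formula): normal ≥ 90, moderate ≥ 30 to ≤ 59, or severe < 30 mL/min/1.73 m2 (not on dialysis). They were matched by age, body weight and sex. Each received a single oral dose of test compound after a standard meal. aPTT was an exploratory PD biomarker, measured by a validated central-laboratory assay. Baseline was predose Day 1.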

[4] = Linear regression of log-transformed PK parameters versus eGFR or CrCL; format: in vivo, human; conditions: for increase in overall exposure: regression analysis
[5] = previous first-in-human study; cited from earlier work
[6] = patients undergoing dialysis compared with healthy participants; cited from earlier work
[7] = single dose 60 mg, all 24 participants
[8] = moderate renal impairment, n = 8
[9] = CrCL 30 vs CrCL 90 mL/min, CrCL-based regression
[10] = eGFR 15 vs eGFR 90 mL/min/1.73 m^2, eGFR-based regression
[11] = eGFR 30 vs eGFR 90 mL/min/1.73 m^2, eGFR-based regression

SMILES: COc1ccc(-n2nc(C(N)=O)c3c2C(=O)N(c2ccc(N4CCCCC4=O)cc2)CC3)cc1 [apixaban]
increase in exposure [1]: 44%

AUC ([2]; moderate renal impairment): 5020 ng·h/mL
AUC ([2]; normal renal function): 3880 ng·h/mL
AUC ([2]; severe renal impairment): 7170 ng·h/mL
AUC(0-t) ([2]; moderate renal impairment): 5000 ng·h/mL
AUC(0-t) ([2]; normal renal function): 3860 ng·h/mL
AUC(0-t) ([2]; severe renal impairment): 7090 ng·h/mL
AUC(0-inf) ([2]; moderate renal impairment): 5150 ng·h/mL
AUC(0-inf) ([2]; normal renal function): 3920 ng·h/mL
AUC(0-inf) ([2]; severe renal impairment): 7410 ng·h/mL
Cmax ([2]; moderate renal impairment (eGFR ≥ 30 to ≤ 59)): 406 ng/mL
Cmax ([2]; normal renal function (eGFR ≥ 90)): 462 ng/mL
Cmax ([2]; severe renal impairment (eGFR < 30)): 462 ng/mL
Tmax ([2]; moderate renal impairment): 4.75 h
Tmax ([2]; normal renal function): 4.5 h
Tmax ([2]; severe renal impairment): 5 h
half-life ([2]; moderate renal impairment): 18 h
half-life ([2]; normal renal function): 13.8 h
half-life ([2]; severe renal impairment): 17.7 h
%Urt (percentage dose recovered in urine) ([2]; moderate renal impairment): 7.64 (33) %
CLT/F (apparent total body clearance) ([2]; moderate renal impairment): 11.6 L/h and 11.6 (32) L/h
%Urt (percentage dose recovered in urine) ([2]; normal renal function): 10.5 (45) %
CLT/F (apparent total body clearance) ([2]; normal renal function): 15.3 L/h and 15.3 (36) L/h
%Urt (percentage dose recovered in urine) ([2]; severe renal impairment): 3.14 (75) %
CLT/F (apparent total body clearance) ([2]; severe renal impairment): 8.10 L/h and 8.10 (37) L/h
fraction unbound ([3]; moderate renal impairment): 0.0881
fraction unbound ([3]; normal renal function): 0.0885
fraction unbound ([3]; severe renal impairment): 0.084
%Protein binding ([3]; severe renal impairment): 91.5 (1) %
increase in AUCt ([4]; CrCL 15 vs CrCL 90 mL/min, CrCL-based regression): 49%
increase in AUCt [4, 9]: 38%
increase in AUC∞ [4, 9]: 40%
increase in AUCt [4, 10]: 50%
increase in AUC∞ [4, 10]: 54%
increase in AUCt [4, 11]: 39%
increase in AUC∞ [4, 11]: 41%
increase in overall exposure ([4]; moderate renal impairment group): approximately 40%
increase in overall exposure ([4]; severe renal impairment group): ~50%
SMILES: C[C@@H]1CCC[C@H](n2cnc(-c3cc(Cl)ccc3-n3cc(Cl)nn3)cc2=O)c2cc(ccn2)-c2c(cnn2C(F)F)NC1=O [milvexian, Milvexian]
participants reporting headache (Safety and tolerability; [7]): 8.3%
participants reporting one AE (Safety and tolerability; [7]): 12.5%
participants reporting somnolence (Safety and tolerability; [7]): 4.2%
bleeding events (Safety and tolerability; single dose 60 mg, all renal function groups): No bleeding events were reported
Any AE (Safety and tolerability; [8]): 1 (12.5) n (%)
Headache (Safety and tolerability; [8]): 1 (12.5) n (%)
Somnolence (Safety and tolerability; [8]): 0 n (%)
Any AE (Safety and tolerability; normal renal function, n = 8): 1 (12.5) n (%)
Headache (Safety and tolerability; normal renal function, n = 8): 0 n (%)
Somnolence (Safety and tolerability; normal renal function, n = 8): 1 (12.5) n (%)
Any AE (Safety and tolerability; severe renal impairment, n = 8): 1 (12.5) n (%)
Headache (Safety and tolerability; severe renal impairment, n = 8): 1 (12.5) n (%)
Somnolence (Safety and tolerability; severe renal impairment, n = 8): 0 n (%)
Any AE (Safety and tolerability; total, N = 24): 3 (12.5) n (%)
Headache (Safety and tolerability; total, N = 24): 2 (8.3) n (%)
Somnolence (Safety and tolerability; total, N = 24): 1 (4.2) n (%)
aPTT percentage change from baseline at mean peak (aPTT; moderate renal impairment, 5 h postdose): 97%
aPTT percentage change from baseline at mean peak (aPTT; normal renal function, 5 h postdose): 127%
aPTT percentage change from baseline at mean peak (aPTT; severe renal impairment, 6 h postdose): 100%
effect on aPTT (aPTT; single oral dose, all renal function groups): concentration-dependent prolongation of aPTT
renal excretion [5]: below 20%

SMILES: O=C(NC[C@H]1CN(c2ccc(N3CCOCC3=O)cc2)C(=O)O1)c1ccc(Cl)s1 [rivaroxaban]
increase in exposure [6]: 56%
